Among the data in ChEMBL document CHEMBL3611988, “Design and synthesis of 4-benzylpiperidine carboxamides as dual serotonin and norepinephrine reuptake inhibitors” (Bioorg Med Chem, 2015) are Ratio and IC50 values, retold here.

What all share (assay type): cell-based
Experiment [1] concerns the target T1, Sodium-dependent noradrenaline transporter (Homo sapiens, UniProt P23975). Put plainly: Inhibition of human NET expressed in HEK293 cells assessed as reduction of […] reuptake using [3H]-NET at 1 uM after 15 mins by liquid scintillation counting relative to GBR-12909. The method, boiled down:
(§1)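 HEK-293 cells stably transfected with hSERT or hNET, grown at 37 °C in 5% CO2, seeded in poly-lysine-coated 24-well plates for 24 h. Washed, then preincubated with test drug in uptake buffer (Tris/HEPES, NaCl, KCl, CaCl2, MgSO4, ascorbic acid, glucose; pH 7.1) at 37 °C for 15–20 min. Radiolabelled substrate added at 20 nM final for about 5 min at 37 °C. Cells washed three times with ice-cold buffer and lysed in 1% SDS.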

In experiment [2] the target is T2, Sodium-dependent serotonin transporter (Homo sapiens, UniProt P31645). Put plainly: Inhibition of human SERT expressed in HEK293 cells assessed as reduction of serotonin reuptake using [3H]-SERT at 1 uM after 15 mins by liquid scintillation counting relative to venlafaxine HCl. The method, boiled down:
as §1
Target sequence in this assay (P31645 whole entry, looked up): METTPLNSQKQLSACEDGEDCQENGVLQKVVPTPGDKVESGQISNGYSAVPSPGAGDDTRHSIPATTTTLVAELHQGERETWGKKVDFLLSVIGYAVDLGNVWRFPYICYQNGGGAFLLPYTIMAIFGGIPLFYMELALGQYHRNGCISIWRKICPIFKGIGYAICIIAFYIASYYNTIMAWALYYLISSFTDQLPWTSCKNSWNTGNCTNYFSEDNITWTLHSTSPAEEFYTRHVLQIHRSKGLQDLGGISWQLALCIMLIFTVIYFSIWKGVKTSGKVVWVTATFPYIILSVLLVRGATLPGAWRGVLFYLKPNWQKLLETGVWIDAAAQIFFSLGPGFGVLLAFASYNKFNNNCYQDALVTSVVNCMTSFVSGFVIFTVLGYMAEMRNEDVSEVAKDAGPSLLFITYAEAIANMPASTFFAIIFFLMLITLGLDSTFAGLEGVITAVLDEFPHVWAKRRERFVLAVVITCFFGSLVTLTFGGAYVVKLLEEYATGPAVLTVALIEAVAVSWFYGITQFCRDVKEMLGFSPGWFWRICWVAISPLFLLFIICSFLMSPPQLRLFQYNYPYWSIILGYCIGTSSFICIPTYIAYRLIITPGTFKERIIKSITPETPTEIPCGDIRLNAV

For experiment [3], the target named is T1, Sodium-dependent noradrenaline transporter. Description: Inhibition of human NET expressed in HEK293 cells assessed as reduction of […] reuptake using [3H]-NET at 3 uM after 15 mins by liquid scintillation counting relative to venlafaxine HCl. The method, boiled down:
as §1

In experiment [4] the target is T2, Sodium-dependent serotonin transporter. Put plainly: Inhibition of human SERT expressed in HEK293 cells assessed as reduction of serotonin reuptake using [3H]-SERT after 15 mins by liquid scintillation counting.
Target sequence in this assay (P31645 whole entry): as the sequence (P31645 whole entry, looked up) above
The target in experiment [5] is T1, Sodium-dependent noradrenaline transporter. Put plainly: Inhibition of human NET expressed in HEK293 cells assessed as reduction of […] reuptake using [3H]-NET after 15 mins by liquid scintillation counting. The method, boiled down:
as §1

T1 sequence (P23975 whole entry): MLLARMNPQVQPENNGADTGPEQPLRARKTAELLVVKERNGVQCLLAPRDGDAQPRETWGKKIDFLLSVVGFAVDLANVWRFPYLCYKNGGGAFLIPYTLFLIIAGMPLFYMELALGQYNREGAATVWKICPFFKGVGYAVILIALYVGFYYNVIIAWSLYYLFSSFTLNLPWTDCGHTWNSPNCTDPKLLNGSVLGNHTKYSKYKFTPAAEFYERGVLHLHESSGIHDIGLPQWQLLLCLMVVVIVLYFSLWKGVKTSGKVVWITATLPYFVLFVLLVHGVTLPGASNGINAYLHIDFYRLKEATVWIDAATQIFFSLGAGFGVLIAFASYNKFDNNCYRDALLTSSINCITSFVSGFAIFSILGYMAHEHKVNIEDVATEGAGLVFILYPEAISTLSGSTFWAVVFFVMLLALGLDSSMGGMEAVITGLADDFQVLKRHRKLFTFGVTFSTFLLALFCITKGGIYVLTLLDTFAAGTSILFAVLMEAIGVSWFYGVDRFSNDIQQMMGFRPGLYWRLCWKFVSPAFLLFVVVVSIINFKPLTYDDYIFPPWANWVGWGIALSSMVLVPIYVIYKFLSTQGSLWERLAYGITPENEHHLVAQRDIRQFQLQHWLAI

As to `O=C(NCCN1CCC(Cc2ccccc2)CC1)c1ccc2ccccc2c1`, the Ratio is 1.27 in experiment [1] and 0.8 in experiment [2].
As for `O=C(NCCN1CCC(Cc2ccccc2)CC1)c1ccc2cc(Br)ccc2c1`, the Ratio in experiment [1] amounted to 0.83; in experiment [2], 0.51.
Regarding `COc1ccc2cc(C(=O)NCCN3CCC(Cc4ccccc4)CC3)ccc2c1`, the Ratio was determined as 0.63 in experiment [2] and 1.97 in experiment [3].
In the case of `O=C(NCCCN1CCC(Cc2ccccc2)CC1)c1ccc2ccccc2c1`, the IC50 (usually the concentration needed to halve the response being measured) turned out to be 108 nM in experiment [4] and 342 nM in experiment [5]. The Ratio in experiment [1] is 1.03; in experiment [2], 0.95.
Turning to `O=C(NCCN1CCC(Cc2ccccc2)CC1)c1cc2ccccc2[nH]1`, the Ratio in experiment [2] came out at 0.58; in experiment [3], 1.49.
Turning to `O=C(NCCN1CCC(Cc2ccccc2)CC1)c1cc2ccccc2s1`, the Ratio in experiment [2] stood at 0.77; in experiment [3], 1.92.
Take `O=C(NCCCN1CCC(Cc2ccccc2)CC1)C(c1ccc(Cl)cc1)c1ccc(Cl)cc1`: the Ratio was determined as 0.19 in experiment [2] and 1.37 in experiment [3].
For `O=C(NCCN1CCC(Cc2ccccc2)CC1)C(c1ccc(Cl)cc1)c1ccc(Cl)cc1`, the Ratio in experiment [2] worked out at 0.4; in experiment [3] it was 1.54.
In the case of `O=C(NCCCN1CCC(Cc2ccccc2)CC1)c1cc(Cl)cc(Cl)c1`, the results for the IC50 in experiment [4] and in experiment [5] were 422 nM and 267 nM, respectively. The Ratio in experiment [1] stood at 1.12; in experiment [2], 0.83.
On to `O=C(NCCCN1CCC(Cc2ccccc2)CC1)C(c1ccccc1)c1ccccc1`, for which the Ratio is 0.26 in experiment [2] and 1.19 in experiment [3].
Take `O=C(NCCN1CCC(Cc2ccccc2)CC1)c1cccc2ccccc12`: the Ratio worked out at 0.1 in experiment [1] and 0.91 in experiment [2].
Turning to `O=C(NCCN1CCC(Cc2ccccc2)CC1)c1ccc2ccccc2n1`, the IC50 in experiment [4] was 786 nM; in experiment [5], 275 nM. The Ratio in experiment [1] came out at 0.53; in experiment [2] it was 1.03.
Turning to `O=C(NCCCN1CCC(Cc2ccccc2)CC1)c1ccc2cc(Br)ccc2c1`, the figures for the half-maximal inhibitory concentration (IC50) in experiment [4] and in experiment [5] were 1910 nM and 885 nM, respectively. In addition, the Ratio amounted to 0.94 in experiment [1] and 1.11 in experiment [2].
Consider `O=C(NCCN1CCC(Cc2ccccc2)CC1)c1cc(Cl)cc(Cl)c1`, for which the Ratio was found to be 1 in experiment [1] and 0.64 in experiment [2].
Regarding `COc1ccc2cc(C(=O)NCCCN3CCC(Cc4ccccc4)CC3)ccc2c1`, the results for the IC50 in experiment [4] and in experiment [5] were 323 nM and 238 nM, respectively. Further, the Ratio is 1 in experiment [1] and 0.98 in experiment [2].
On to `O=C(NCCCN1CCC(Cc2ccccc2)CC1)c1cc2ccccc2o1`, for which the 50% inhibitory concentration (IC50) in experiment [4] came to 500 nM; in experiment [5], 621 nM. For the same compound, the Ratio in experiment [2] worked out at 0.84; in experiment [3], 1.54.
In the case of `O=C(NCCN1CCC(Cc2ccccc2)CC1)C(c1ccccc1)c1ccccc1`, the values for the Ratio in experiment [2] and in experiment [3] were 0.29 and 1.04, respectively.
Take `O=C(NCCN1CCC(Cc2ccccc2)CC1)c1cc2ccccc2o1`: the results for the Ratio in experiment [2] and in experiment [3] were 0.78 and 1.09, respectively.
For the compound `O=C(NCCCN1CCC(Cc2ccccc2)CC1)c1ccc2ccccc2n1`, the results for the Ratio in experiment [2] and in experiment [3] were 0.85 and 0.62, respectively.
On to `O=C(NCCN1CCC(Cc2ccccc2)CC1)c1ccc(-c2ccccc2)cc1`, for which the half-inhibitory concentration (IC50) was 986 nM in experiment [4] and 472 nM in experiment [5]. Further, the Ratio worked out at 0.98 in experiment [2] and 1.49 in experiment [3].
Consider `O=C(NCCCN1CCC(Cc2ccccc2)CC1)c1cc2ccccc2[nH]1`, for which the results for the IC50 in experiment [4] and in experiment [5] were 546 nM and 268 nM, respectively. Moreover, the Ratio in experiment [2] turned out to be 0.84; in experiment [3] it was 1.72.
In the case of `O=C(NCCCN1CCC(Cc2ccccc2)CC1)c1cccc2ccccc12`, the Ratio in experiment [1] was found to be 1.32; in experiment [2] it was 0.6.
With `O=C(NCCCN1CCC(Cc2ccccc2)CC1)c1ccc(-c2ccccc2)cc1`, the IC50 in experiment [4] turned out to be 56 nM; in experiment [5], 153 nM. Besides, the Ratio in experiment [2] worked out at 1.01; in experiment [3], 1.59.
In the case of `O=C(NCCCN1CCC(Cc2ccccc2)CC1)c1cc2ccccc2s1`, the results for the IC50 in experiment [4] and in experiment [5] were 449 nM and 4750 nM, respectively. The Ratio in experiment [2] was 1.1; in experiment [3] it was 1.8.
